A short description of data set [1]: Inhibition of HCV NS5B polymerase. Set-up: species or system Hepacivirus hominis. Summed up: (§1)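 In vitro nucleotide incorporation assay using functionally active recombinant NS5B with a hairpin-like primed RNA substrate. Controls: enzyme without compound (positive) and enzyme with basilen blue (negative). Result reported as IC50.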
The nature of data set [2]: Cytotoxicity against Huh7 cells by MTS assay. It counts as cell-based. Particulars: human, huh-7. An outline of the steps:
(§2)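 MTS metabolic assay run on rapidly dividing and on stationary cells.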
Background: Tetrazolium assays rely on reduction of a dye to a coloured formazan, in cell work by metabolically active cells.

The target of data set [3] is DNA polymerase beta (Homo sapiens, UniProt P06746). Put plainly: Inhibition of human DNA polymerase beta.
The nature of data set [4]: Inhibition of calf thymus polymerase alpha. Also noted: species or system Bos taurus.
The nature of data set [5]: Inhibition of HIV reverse transcriptase. Also noted: species or system Human immunodeficiency virus.
Data set [6] relates to Vero. Put plainly: Cytotoxicity against Vero cells by MTS assay. It counts as cell-based. Particulars: chlorocebus sabaeus. Summed up: as §2
A short description of data set [7]: Inhibition of helicase. Set-up: species or system Homo sapiens.
Data set [8] can be described thus: Inhibition of HCV 1a NS5B polymerase. Also noted: species or system Hepatitis C virus subtype 1a. Summed up: (§3)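 In vitro nucleotide incorporation assay using functionally active recombinant NS5B enzyme and a hairpin-like primed RNA substrate. Enzyme without compound served as the positive control, and enzyme with basilen blue dye as the negative control. IC50 values were determined.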

In data set [9] the test system is Hepatitis C virus. Put plainly: Inhibition of HCV 1b NS5B polymerase. Set-up: species or system Hepatitis C virus subtype 1b. An outline of the steps:
as §1

Data set [10] in a line: Inhibition of HCV 3a NS5B polymerase. Set-up: species or system Hepatitis C virus subtype 3a. An outline of the steps:
as §3

Data set [11] concerns Hepatitis C virus. Put plainly: Reduction of viral RNA in Huh7 cells containing HCV sub-genomic replicon after 3 days. It counts as functional, organism-based, Hepacivirus hominis. Particulars: Huh-7, 72 h. Background: A replicon is a self-replicating genome or part of one, used to study replication in cells.
The species entered for data set [12] is Homo sapiens. As to the kind of experiment: Inhibition of human mitochondrial DNA polymerase gamma up to 80 uM.
Data set [13] deals with Hepatitis C virus. Put plainly: Reduction of viral protein in Huh7 cells containing HCV sub-genomic replicon after 3 days. It counts as functional, organism-based. Particulars: Hepacivirus hominis; Huh-7.

Usually IC50 stands for the point on the concentration scale where inhibition reaches its midpoint. Lower therefore signals greater potency. One may read the EC50 as the concentration at which the effect is half-maximal. Higher therefore signals lower potency in that assay.

The structures appear in SMILES notation. Activity calls are given as the source filed them. No cut-off for these calls is given here. Some results are limits rather than exact numbers.

As to `CCCC1(CC(=O)O)OCCc2c1[nH]c1cccc(Cl)c21` (centres undefined), in data set [1], the IC50 was 6000 nM.
In data set [1], `CCCC1(CC(=O)O)OCCc2c1[nH]c1c(F)ccc(C#N)c21` (centres undefined) came in with a half-maximal inhibitory concentration (IC50) of 1000 nM.
Compound `CCC[C@]1(CC(=O)O)OCCc2c1[nH]c1c(F)ccc(C#N)c21` returned a half-inhibitory concentration (IC50) in [1] of 440 nM. Moreover, the Activity in data set [2] was > 50 µM.
Consider `CCC[C@]1(CC(=O)O)OCCc2c1[nH]c1c(Cl)ccc(Cl)c21`, for which the concentration for half-maximal inhibition (IC50) in [1] came out at 60 nM. The same compound returned an Activity in data set [2] of 33 µM.
`CCCC1(CC(=O)O)OCCc2c1[nH]c1c(C)ccc(C#N)c21` (centres undefined) registered a concentration for half-maximal inhibition (IC50) in data set [1] of 570 nM.
For `CCC[C@@]1(CC(=O)O)OCCc2c1[nH]c1c(Cl)ccc(CC)c21`, the concentration for half-maximal inhibition (IC50) in data set [1] is > 15000 nM. Moreover, in data set [2], the Activity was > 50 µM.
For the compound `CCCC1(CC(=O)OCC)OCCc2c1[nH]c1c(C)ccc(C#N)c21` (centres undefined), the IC50 in data set [1] was > 30000 nM.
For `CCC[C@@]1(CC(=O)O)OCCc2c1[nH]c1c(F)ccc(C#N)c21`, the IC50 in data set [1] worked out at 5200 nM. Besides, the Activity in data set [2] is > 50 µM.
For `CCc1ccc(Cl)c2[nH]c3c(c12)CCOC3(CC)CC(=O)O` (centres undefined), the half-maximal inhibitory concentration (IC50) in data set [1] is > 30000 nM.
The same measure, in the same setting: under `CCCC1(CC(=O)O)OCCc2c1[nH]c1c(Cl)ccc(Cl)c21` (centres undefined) stands 270 nM.
For the compound `CCCC1(CC(=O)O)OCCc2c1[nH]c1c(C)cc(F)c(C#N)c21` (centres undefined), half-maximal inhibition in [1] (IC50) was put at 120 nM.
As for `CCC[C@@]1(CC(=O)O)OCCc2c1[nH]c1c(Cl)ccc(Cl)c21`, inhibition in [1] was half-maximal at 1100 nM (IC50). This compound also gave an Activity in [2] of 49 µM.
On to `CCC[C@@]1(CC(=O)O)OCCc2c1[nH]c1c(C)cc(F)c(C#N)c21`, for which, in [1], the IC50 came out at 630 nM. The Activity in data set [2] is > 50 µM.
As to `CCC[C@]1(CC(=O)O)OCCc2c1[nH]c1c(Cl)ccc(CC)c21`, it took 2000 nM to reach half-maximal inhibition in data set [1] (IC50). The Activity in data set [2] was > 50 µM.
The compound `CCC[C@]1(CC(=O)O)OCCc2c1[nH]c1c(C)cc(F)c(C#N)c21` showed a half-maximal inhibitory concentration (IC50) in data set [1] of 80 nM. In [2], the Activity was > 50 µM.
Take `CCCC1(CC(=O)O)OCCc2c1[nH]c1c(Cl)ccc(CC)c21` (centres undefined): the half-maximal inhibitory concentration (IC50) in data set [1] is 3000 nM; in [3], > 100000 nM; in data set [4] it was > 100000 nM; in data set [5], > 100000 nM; in data set [7] it was > 75000 nM. The Activity entry in data set [6] and in [2] was “Not Active” in each case.
With `CCC[C@]1(CC(=O)O)OCCc2c1[nH]c1c(C)ccc(C#N)c21`, the IC50 in data set [1] is 330 nM; in data set [8], 300 nM; in data set [9], 300 nM; in data set [10], 300 nM. The compound also came in with an EC50 in data set [11] of 4800 nM. Moreover, the outcome in data set [12] was inactive. In data set [13], the Activity result is “Dose-dependent effect”.
In turn, `CCCC1(CC(=O)O)OCCc2c1[nH]c1c(C)ccc(C#N)c21` (single isomer, unassigned) showed an IC50 in data set [1] of 2400 nM. In addition, in data set [2], the Activity was > 50 µM.

The values are drawn from ChEMBL document CHEMBL1149284, “Discovery of pyrano[3,4-b]indoles as potent and selective HCV NS5B polymerase inhibitors” (J Med Chem, 2004).
